Assay outcomes: PubChem, Broad Institute
Statin myotox sup – protects C2C12 myotubes from simvastatin toxicity; ATP luminescence, 48 h; scaled: DMSO 0, geranylgeraniol control 100; AID 602340; rescue of ATP level, % at 7.49 µM; 330,000 compounds, 0.78% hits;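 active = mean ATP rescue above about 67%, or every replicate alone reaching that limit, limit read from the data, passing the limit was not always enough; inconclusive = no clear call, values can overlap the other calls; inactive = mean under the limit and some replicate under it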;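 also: myotubes were challenged with 10 µM simvastatin during compound exposure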
DENV2 CPE – DENV2-induced cell death inhibition; 350,000 compounds, 1.7% hits; CPE inhibition, % at 9.99 µM; DENV2-infected cells, cytopathic effect rescue, plate reader; AID 651640; in the data active = CPE inhibition above about 20%, passing the limit was not always enough; inconclusive = no clear call, values can overlap the other calls; tested in BHK-21 cells;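 also: 0% = median of neutral control wells and 100% = median of positive control wells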
E-sel inducer – induces E-selectin expression in human endothelial cells; P16581; HUVEC E-selectin immunofluorescence imaging; normalized: neutral wells 0, TNF-alpha wells 100; activation, % at 7.58 µM; 260,000 compounds, 0.37% hits; AID 686992;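 active = mean E-selectin-positive cell signal at least 10% of the positive control, reached in at least 60% of replicates, without over 20% cell loss; inconclusive = no rule given, readout overlaps actives, possibly toxicity-flagged; inactive = the rest, including those meeting only one limit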
Target sequence (P16581 whole entry, looked up): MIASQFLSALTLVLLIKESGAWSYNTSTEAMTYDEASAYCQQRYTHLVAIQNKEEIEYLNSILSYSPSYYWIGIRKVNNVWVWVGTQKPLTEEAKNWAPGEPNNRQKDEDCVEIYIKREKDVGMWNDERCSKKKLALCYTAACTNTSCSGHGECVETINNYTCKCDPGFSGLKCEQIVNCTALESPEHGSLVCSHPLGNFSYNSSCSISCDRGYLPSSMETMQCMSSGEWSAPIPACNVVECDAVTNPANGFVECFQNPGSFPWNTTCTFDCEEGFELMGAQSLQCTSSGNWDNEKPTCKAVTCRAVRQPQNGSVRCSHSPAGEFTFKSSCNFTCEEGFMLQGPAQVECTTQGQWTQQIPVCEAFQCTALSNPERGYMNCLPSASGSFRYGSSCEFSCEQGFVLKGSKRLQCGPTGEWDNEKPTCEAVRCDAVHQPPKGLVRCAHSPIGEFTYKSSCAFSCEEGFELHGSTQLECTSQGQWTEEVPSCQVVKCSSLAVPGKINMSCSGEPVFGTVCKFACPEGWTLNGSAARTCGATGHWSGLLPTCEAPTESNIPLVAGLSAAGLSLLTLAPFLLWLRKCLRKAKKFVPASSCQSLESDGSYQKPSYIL
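Assay system: HUVEC, human umbilical vein endothelial cells / Amount: 3,000 HUVEC/well / Controls: TNF-alpha positive control, DMSO neutral control / Compound dosing: single concentration / Medium: EGM-2 over gelatin coat / Evaluation: percent E-selectin-positive cells / Signal: immunofluorescence imaging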
Starred values were filed as active, the others as inactive; ? = inconclusive; . = no result given. Compounds with a hit are over-represented: about 2.2% of the library has one in this group of screens.

SMILES	Statin myotox sup	DENV2 CPE	E-sel inducer
COCC#Cc1ccc2c(c1)O[C@@H](CN(C)C)[C@H](C)CN([C@@H](C)CO)S2(=O)=O	0	0	0
CO[C@@H]1CN(C)C(=O)c2cc(NC(=O)NC(C)C)ccc2OC[C@H](C)N(C(=O)C2CCC2)C[C@@H]1C	17	-1	0
CO[C@H]1CN(C)C(=O)c2cc(NS(=O)(=O)CC(F)(F)F)ccc2OC[C@H](C)N(CC2CCCCC2)C[C@@H]1C	14	3	0
COc1cnc(N(C)C)nc1Sc1ccc(Cl)cc1	104*	.	.
C[C@@H]1CN([C@H](C)CO)C(=O)c2cc(NC(=O)C3CCCCC3)ccc2O[C@@H](C)CCCCO[C@H]1CN(C)C(=O)Nc1ccc(C(F)(F)F)cc1	-102	-1	0
Cc1noc(C)c1NC(=O)N(C)C[C@@H]1Oc2ccc(NS(=O)(=O)c3ccc(F)cc3)cc2C(=O)N([C@H](C)CO)C[C@@H]1C	33	2	0
O=C(N[C@H]1CC[C@H](CCn2cc(C3(O)CCCC3)nn2)O[C@H]1CO)c1ccccc1F	39	4	0
C[C@H]1CN([C@@H](C)CO)C(=O)Cc2cc(NS(=O)(=O)c3ccccc3)ccc2O[C@H]1CN(C)C(=O)Nc1ccccc1	18	-1	0
COc1ccccc1NC(=O)N1CC[C@@H]2[C@@H](CO)N(C)c3ccc(-c4ccc(F)cc4)cc3[C@@H]21	42	6	-1
CC(O)(c1cccc(F)c1)c1nc(/C=C/c2ccccc2)cs1 (configuration not stated)	-3	22*	-1
Cc1cc(N2CCN(c3ccccc3)CC2)n2cc(-c3ccccc3)nc2n1	7	.	.
COCCNC(=O)CCC1CCN(Cc2ccc(-c3ccccc3)cc2)CC1	1	48*	.
O=C(NCc1ccc(F)cc1)C1CC(=O)N(CCc2ccccc2)C1 (configuration not stated)	2	.	.
C[C@H](CO)N1C[C@H](C)[C@@H](CN(C)C(=O)NC2CCCCC2)Oc2ccc(NS(=O)(=O)c3ccc(F)cc3)cc2CC1=O	45	-8	0
CN1c2ccc(-c3ccccc3)cc2[C@H]2[C@H](CCN2C(=O)c2ccc(F)cc2)[C@H]1CO	32	-1	-1
O=C(Cc1ccc(Cl)cc1)c1ccc(O)cc1	.	1	0
O=S(=O)(c1cccs1)N1CCCCN2[C@@H](CO)[C@H](c3ccc(Br)cc3)[C@@H]2C1	4	33*	0
CO[C@H](CN(C)S(=O)(=O)c1ccc(F)cc1)[C@H](C)CN(C(=O)Nc1ccccc1F)[C@H](C)CO	3	-5	0
O=S(=O)(N[C@H]1CC[C@@H](CCn2cc(-c3ccccc3F)nn2)O[C@H]1CO)c1ccc(Cl)cc1	10	-3	0
CSc1nc2c(=S)[nH]c(=S)[nH]c2s1	.	87*	0
C[C@H](CO)N1C[C@H](C)[C@H](CN(C)C(=O)C2CCCCC2)Oc2cc(-c3ccccc3)ccc2S1(=O)=O	-5	15	0
C[C@@H]1CCCCO[C@@H](CN(C)CC2CC2)[C@H](C)CN([C@H](C)CO)C(=O)c2cc(NC(=O)Nc3ccccc3)ccc2O1	.	41*	0
COCCNC(=O)c1sc2nc(-c3ccccc3)cn2c1C	16	.	.
COc1ccccc1C(=O)Nc1ccc2c(c1)OCCO2	10	.	.
O=C(c1ccccc1F)N1CC2(C1)[C@@H](c1ccccc1)[C@H](CO)N2CC1CC1	.	30*	0
SMILES	Statin myotox sup	DENV2 CPE	E-sel inducer
CC(=O)N1N=C(c2cccs2)CC1c1ccc(Br)cc1 (configuration not stated)	-1	2	0
C[C@@H]1CN([C@@H](C)CO)C(=O)Cc2cc(NC(=O)c3ccncc3)ccc2O[C@H]1CN(C)S(C)(=O)=O	-3	6	-7
COc1ccc(-c2c(C#Cc3ccc(N(C)C)cc3)c3ccccc3n2C)cc1	7	-1	0
O=C(O)c1cc(Cl)ccc1-c1ccc(/C=C/c2cc(C(F)(F)F)[nH]c(=O)n2)o1	.	-3	.
C[C@H](NC(=O)[C@@H]1[C@@H](CO)[C@@H]2Cn3c(cccc3=O)[C@@H]2N1Cc1cccnc1)c1ccccc1	-18	41*	0
CO[C@H]1CN(C)C(=O)c2cc(NC(=O)C3CCC3)ccc2OC[C@H](C)N(Cc2ccncc2)C[C@H]1C	-2	-9	0
CCCCCCN(C(=O)CCCCCN1C(=O)NC(c2ccc(-c3ccccc3)cc2)C(C(=O)OCc2ccccc2)=C1C)C(C(=O)NCCCC)c1ccccn1 (configuration not stated)	.	23*	0
C[C@@H]1CN([C@@H](C)CO)C(=O)c2cc(NC(=O)NC3CCCCC3)ccc2O[C@@H](C)CCCCO[C@H]1CN(C)C(=O)Cc1ccccc1	.	-19	0
O=C(Nc1ccc(Cl)cc1)N[C@H]1CC[C@H](CCNS(=O)(=O)c2ccccc2F)O[C@H]1CO	-1	-1	1
OCc1cn(-c2ccccc2)nc1-c1ccc(Br)cc1	-8	48*	0
Cc1cccc(NS(=O)(=O)c2csc(C(N)=O)c2)c1C	2	2	50*
CO[C@@H]1CN(C)C(=O)c2ccc(NC(=O)C3CCCC3)cc2OC[C@@H](C)N(CC2CC2)C[C@H]1C	24	1	0
CN(C)C1(CNC(=O)C2CCN(S(=O)(=O)c3cc(Cl)ccc3Cl)CC2)CCCCC1	-12	4	70*
C[C@@H]1CN([C@H](C)CO)C(=O)c2cccc(NC(=O)Nc3ccc4c(c3)OCO4)c2O[C@H]1CN(C)C(=O)Nc1ccccc1	7	100*	0
CC(C)(C)OC(=O)NCCCCCNC(=O)c1nc[nH]c1C(=O)N1CCc2ccccc2C1	8	-12	0
C[C@H](CO)N1C[C@H](C)[C@@H](CN(C)C(=O)C2CCCCC2)Oc2ncc(-c3cccnc3)cc2C1=O	26	.	0
C[C@@H]1CCCCO[C@@H](CN(C)C(=O)Nc2ccc3c(c2)OCO3)[C@H](C)CN([C@@H](C)CO)C(=O)c2cc(NC(=O)NC3CCCCC3)ccc2O1	.	-9	0
COc1cccc(CNC(=O)C[C@H]2C=C[C@H](NC(=O)C3CCOCC3)[C@H](CO)O2)c1	-3	1	0
O=C(NCc1ccco1)C(c1cccs1)N(C(=O)Cc1cccs1)c1ccccc1 (configuration not stated)	7	.	.
CCC(=O)Nc1ccc2c(c1)OC[C@H](C)N(Cc1cccnc1)C[C@@H](C)[C@@H](OC)CN(C)C2=O	0	-8	0
C[C@H](CO)N1C[C@H](C)[C@@H](CN(C)S(=O)(=O)c2ccccc2F)OCc2cnnn2CCCC1=O	-5	5	0
COc1ccc(C#Cc2ccc3c(c2)[C@@H]2[C@@H](CCN2S(=O)(=O)c2ccccc2C)[C@H](CO)N3C)cc1	-5	-9	0
CC[C@H]1CN2CCc3cc(OC)c(OC)cc3C2C[C@@H]1C[C@H]1NCCc2cc(OC)c(OC)cc21 (some centres not stated)	81*	6	0
C[C@@H]1CN([C@H](C)CO)C(=O)Cc2cc(NS(=O)(=O)c3cccs3)ccc2O[C@H]1CN(C)Cc1ccc(C(=O)Nc2ccccc2N)cc1	.	39*	-2
CCc1ccc2cc(C)cc(C)c2n1	6	34*	0
COC(=O)C1=C(C)NC(C)=C(C(=O)OC)C1C1CC=CCC1 (configuration not stated)	123*	.	.
